According to the M2OR odorant receptor database:

Experiments:
Conditions in all cases: stereoisomer not certain
UniProt Q8VGC6 = molecular target: T1, UniProt Q8VGC6
T1 sequence (whole entry): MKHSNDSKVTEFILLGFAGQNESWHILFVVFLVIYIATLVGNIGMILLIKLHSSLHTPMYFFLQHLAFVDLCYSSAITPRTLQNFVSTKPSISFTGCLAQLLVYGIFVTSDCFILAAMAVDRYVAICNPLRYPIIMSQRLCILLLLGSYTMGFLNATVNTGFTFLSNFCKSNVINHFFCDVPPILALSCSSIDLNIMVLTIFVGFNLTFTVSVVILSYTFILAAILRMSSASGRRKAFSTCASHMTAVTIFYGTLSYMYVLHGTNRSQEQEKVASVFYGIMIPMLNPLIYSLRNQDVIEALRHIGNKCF
Method in brief: (§1)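 Each entry records the cell line, G-protein, co-transfected protein and tags used. Methods varied with the source, often transient luciferase assays in mammalian cell lines. A receptor–molecule pair is called responsive (active) if the original authors judged its signal statistically different from baseline and non-responsive (inactive) otherwise.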

UniProt Q8VGJ3 = molecular target: T2, UniProt Q8VGJ3
T2 sequence (whole entry): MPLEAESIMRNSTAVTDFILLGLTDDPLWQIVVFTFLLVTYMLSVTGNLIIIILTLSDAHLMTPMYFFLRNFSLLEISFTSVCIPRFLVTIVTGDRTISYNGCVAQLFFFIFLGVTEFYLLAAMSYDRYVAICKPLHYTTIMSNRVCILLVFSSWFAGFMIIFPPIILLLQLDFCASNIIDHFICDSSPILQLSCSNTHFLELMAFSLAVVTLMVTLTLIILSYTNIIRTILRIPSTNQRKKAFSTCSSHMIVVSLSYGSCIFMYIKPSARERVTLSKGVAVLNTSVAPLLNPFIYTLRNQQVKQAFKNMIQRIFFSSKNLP
Method in brief: as §1

UniProt Q8VGL0 = molecular target: T3, UniProt Q8VGL0
T3 sequence (whole entry): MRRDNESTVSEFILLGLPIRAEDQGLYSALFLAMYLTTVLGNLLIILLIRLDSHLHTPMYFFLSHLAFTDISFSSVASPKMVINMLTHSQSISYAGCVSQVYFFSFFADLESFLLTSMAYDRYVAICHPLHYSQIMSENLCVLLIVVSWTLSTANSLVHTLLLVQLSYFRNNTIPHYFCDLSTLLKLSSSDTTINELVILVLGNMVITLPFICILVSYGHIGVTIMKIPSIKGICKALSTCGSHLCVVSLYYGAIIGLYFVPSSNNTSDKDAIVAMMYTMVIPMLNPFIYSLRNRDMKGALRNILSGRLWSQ
Method in brief: as §1

UniProt Q8VGU3 = molecular target: T4, UniProt Q8VGU3
T4 sequence (whole entry): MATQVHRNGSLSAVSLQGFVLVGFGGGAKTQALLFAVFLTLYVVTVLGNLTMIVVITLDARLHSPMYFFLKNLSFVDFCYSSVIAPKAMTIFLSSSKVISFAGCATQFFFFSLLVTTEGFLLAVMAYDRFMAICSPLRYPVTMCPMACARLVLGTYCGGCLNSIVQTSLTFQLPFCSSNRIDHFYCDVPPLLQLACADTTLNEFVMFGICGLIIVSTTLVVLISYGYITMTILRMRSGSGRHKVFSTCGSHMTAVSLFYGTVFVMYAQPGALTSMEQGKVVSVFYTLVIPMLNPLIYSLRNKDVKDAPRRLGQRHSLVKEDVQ
Method in brief: as §1

UniProt Q8VGV7 = molecular target: T5, UniProt Q8VGV7
T5 sequence (whole entry): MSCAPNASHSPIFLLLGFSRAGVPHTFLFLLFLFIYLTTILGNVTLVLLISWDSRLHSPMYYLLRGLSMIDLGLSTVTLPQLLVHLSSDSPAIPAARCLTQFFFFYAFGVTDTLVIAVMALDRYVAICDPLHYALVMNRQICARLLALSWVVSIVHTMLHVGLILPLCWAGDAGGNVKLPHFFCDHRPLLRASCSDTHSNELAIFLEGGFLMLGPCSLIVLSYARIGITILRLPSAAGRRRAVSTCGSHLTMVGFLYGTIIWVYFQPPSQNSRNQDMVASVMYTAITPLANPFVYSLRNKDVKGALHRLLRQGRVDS
Method in brief: as §1

UniProt Q8VGX3 = molecular target: T6, UniProt Q8VGX3
T6 sequence (whole entry): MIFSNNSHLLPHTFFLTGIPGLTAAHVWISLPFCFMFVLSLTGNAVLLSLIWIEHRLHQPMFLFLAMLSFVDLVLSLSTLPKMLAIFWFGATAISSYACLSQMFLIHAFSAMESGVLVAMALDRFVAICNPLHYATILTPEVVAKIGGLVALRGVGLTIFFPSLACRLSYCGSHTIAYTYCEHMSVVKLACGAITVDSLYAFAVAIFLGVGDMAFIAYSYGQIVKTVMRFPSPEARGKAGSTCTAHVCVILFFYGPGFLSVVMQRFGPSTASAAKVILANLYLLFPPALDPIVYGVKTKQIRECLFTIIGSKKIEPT
Method in brief: as §1

UniProt Q8VGX5 = molecular target: T7, UniProt Q8VGX5
T7 sequence (whole entry): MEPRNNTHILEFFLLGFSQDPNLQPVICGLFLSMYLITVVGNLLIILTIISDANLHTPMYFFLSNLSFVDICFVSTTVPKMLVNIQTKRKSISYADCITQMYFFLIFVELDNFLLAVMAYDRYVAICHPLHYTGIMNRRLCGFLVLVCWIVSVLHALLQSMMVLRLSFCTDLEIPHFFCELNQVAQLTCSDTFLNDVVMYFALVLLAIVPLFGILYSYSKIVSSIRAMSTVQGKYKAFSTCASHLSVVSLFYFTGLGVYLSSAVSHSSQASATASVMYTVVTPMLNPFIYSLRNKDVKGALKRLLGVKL
Method in brief: as §1

UniProt Q8VGD7 = molecular target: T8, UniProt Q8VGD7
T8 sequence (whole entry): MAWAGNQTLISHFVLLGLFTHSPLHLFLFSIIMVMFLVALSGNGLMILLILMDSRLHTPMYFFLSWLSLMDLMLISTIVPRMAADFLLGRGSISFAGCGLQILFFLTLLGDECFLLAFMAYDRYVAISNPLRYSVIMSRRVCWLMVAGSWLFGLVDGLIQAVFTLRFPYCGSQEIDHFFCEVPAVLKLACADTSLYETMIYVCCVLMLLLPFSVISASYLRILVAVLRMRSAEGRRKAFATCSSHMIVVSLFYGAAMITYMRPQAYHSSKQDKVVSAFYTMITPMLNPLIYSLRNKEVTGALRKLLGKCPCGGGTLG
Method in brief: as §1

UniProt Q8VGH1 = molecular target: T9, UniProt Q8VGH1
T9 sequence (whole entry): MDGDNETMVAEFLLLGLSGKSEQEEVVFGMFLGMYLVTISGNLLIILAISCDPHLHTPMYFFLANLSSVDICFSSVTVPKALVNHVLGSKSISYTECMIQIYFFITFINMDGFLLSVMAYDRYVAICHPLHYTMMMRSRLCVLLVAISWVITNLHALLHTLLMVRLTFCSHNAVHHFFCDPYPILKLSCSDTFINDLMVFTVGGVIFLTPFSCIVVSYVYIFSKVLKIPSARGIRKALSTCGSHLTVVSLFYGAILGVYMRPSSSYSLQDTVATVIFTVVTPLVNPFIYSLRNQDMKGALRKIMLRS
Method in brief: as §1

UniProt Q8VGJ1 = molecular target: T10, UniProt Q8VGJ1
T10 sequence (whole entry): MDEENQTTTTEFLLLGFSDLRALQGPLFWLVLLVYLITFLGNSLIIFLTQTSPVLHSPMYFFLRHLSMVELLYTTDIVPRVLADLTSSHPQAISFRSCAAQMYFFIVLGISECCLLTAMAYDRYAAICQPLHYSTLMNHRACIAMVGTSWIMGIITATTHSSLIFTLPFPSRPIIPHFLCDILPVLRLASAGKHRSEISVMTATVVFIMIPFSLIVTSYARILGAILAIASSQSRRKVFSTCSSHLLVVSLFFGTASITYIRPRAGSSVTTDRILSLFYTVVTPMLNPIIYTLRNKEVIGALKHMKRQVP
Method in brief: as §1

UniProt Q8VGJ5 = molecular target: T11, UniProt Q8VGJ5
T11 sequence (whole entry): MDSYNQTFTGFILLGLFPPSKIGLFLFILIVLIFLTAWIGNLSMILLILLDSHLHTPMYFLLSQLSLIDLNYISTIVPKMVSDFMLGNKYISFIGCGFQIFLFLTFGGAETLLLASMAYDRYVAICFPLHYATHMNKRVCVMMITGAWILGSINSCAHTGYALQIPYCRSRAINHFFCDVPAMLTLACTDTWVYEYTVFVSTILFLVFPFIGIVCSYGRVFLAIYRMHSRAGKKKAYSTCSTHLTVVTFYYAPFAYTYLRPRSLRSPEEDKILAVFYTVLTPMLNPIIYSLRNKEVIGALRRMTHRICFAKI
Method in brief: as §1

UniProt Q8VGL7 = molecular target: T12, UniProt Q8VGL7
T12 sequence (whole entry): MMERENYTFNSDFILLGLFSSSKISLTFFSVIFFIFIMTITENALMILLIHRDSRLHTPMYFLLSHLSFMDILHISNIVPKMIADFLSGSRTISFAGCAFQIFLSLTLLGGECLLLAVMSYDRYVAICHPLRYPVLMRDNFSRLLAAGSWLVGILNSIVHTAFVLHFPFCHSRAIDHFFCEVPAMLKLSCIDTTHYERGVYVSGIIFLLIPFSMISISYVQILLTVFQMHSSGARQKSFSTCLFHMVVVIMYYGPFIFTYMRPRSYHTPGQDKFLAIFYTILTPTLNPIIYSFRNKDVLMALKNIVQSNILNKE
Method in brief: as §1

UniProt Q8VGM2 = molecular target: T13, UniProt Q8VGM2
T13 sequence (whole entry): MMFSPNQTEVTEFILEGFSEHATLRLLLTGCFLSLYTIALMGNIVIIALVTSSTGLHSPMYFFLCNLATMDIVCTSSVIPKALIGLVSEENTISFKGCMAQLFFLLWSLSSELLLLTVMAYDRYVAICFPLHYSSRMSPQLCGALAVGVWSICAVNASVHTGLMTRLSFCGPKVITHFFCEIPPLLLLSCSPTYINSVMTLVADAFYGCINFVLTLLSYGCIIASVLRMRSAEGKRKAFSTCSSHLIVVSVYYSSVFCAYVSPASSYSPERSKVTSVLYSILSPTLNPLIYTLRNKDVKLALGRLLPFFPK
Method in brief: as §1

UniProt Q8VGP6 = molecular target: T14, UniProt Q8VGP6
T14 sequence (whole entry): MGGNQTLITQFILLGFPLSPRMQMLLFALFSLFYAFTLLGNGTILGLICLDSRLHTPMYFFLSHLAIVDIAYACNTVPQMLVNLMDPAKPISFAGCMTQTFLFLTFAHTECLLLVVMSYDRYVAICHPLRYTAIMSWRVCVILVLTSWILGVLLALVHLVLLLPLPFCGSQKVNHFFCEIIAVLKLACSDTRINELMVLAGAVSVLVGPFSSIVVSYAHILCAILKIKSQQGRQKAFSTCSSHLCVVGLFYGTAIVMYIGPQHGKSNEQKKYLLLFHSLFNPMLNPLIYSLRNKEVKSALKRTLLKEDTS
Method in brief: as §1

UniProt Q8VGQ3 = molecular target: T15, UniProt Q8VGQ3
T15 sequence (whole entry): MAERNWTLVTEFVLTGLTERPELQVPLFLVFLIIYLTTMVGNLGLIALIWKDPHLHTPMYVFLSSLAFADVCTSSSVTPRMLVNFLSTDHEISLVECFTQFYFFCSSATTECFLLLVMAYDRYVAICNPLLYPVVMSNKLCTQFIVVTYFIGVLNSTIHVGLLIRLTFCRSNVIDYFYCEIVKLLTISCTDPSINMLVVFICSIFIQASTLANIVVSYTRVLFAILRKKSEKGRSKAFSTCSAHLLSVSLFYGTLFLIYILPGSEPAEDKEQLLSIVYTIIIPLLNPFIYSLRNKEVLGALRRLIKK
Method in brief: as §1

UniProt Q8VGT4 = molecular target: T16, UniProt Q8VGT4
T16 sequence (whole entry): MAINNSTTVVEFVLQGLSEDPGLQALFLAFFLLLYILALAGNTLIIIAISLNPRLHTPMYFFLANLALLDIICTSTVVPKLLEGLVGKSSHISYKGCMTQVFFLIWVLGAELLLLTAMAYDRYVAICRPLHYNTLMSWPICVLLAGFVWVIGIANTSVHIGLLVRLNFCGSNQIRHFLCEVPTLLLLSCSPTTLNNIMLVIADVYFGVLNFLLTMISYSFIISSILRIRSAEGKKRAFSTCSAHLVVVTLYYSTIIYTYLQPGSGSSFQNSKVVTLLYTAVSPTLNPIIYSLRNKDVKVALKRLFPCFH
Method in brief: as §1

UniProt Q8VGV1 = molecular target: T17, UniProt Q8VGV1
T17 sequence (whole entry): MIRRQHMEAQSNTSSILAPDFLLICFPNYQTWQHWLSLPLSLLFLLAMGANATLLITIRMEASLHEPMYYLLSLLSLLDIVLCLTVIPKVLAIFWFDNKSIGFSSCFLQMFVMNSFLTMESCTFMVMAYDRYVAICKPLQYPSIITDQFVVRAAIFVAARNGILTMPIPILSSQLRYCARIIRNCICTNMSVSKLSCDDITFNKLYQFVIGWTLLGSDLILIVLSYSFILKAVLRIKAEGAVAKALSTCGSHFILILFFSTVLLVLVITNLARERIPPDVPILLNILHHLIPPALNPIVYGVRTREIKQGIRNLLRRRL
Method in brief: as §1

Measured: odorant receptor agonist call

CCc1nccnc1CC
inactive: UniProt Q8VGC6 | UniProt Q8VGJ3 | UniProt Q8VGL0 | UniProt Q8VGU3 | UniProt Q8VGV7 | UniProt Q8VGX3 | UniProt Q8VGX5

CCCCCO
not listed: UniProt Q8VGJ3 | UniProt Q8VGU3 | UniProt Q8VGV7 | UniProt Q8VGX3
inactive: all other assays above

Cc1occc1SSc1ccoc1C
inactive: UniProt Q8VGC6 | UniProt Q8VGJ3 | UniProt Q8VGL0 | UniProt Q8VGU3 | UniProt Q8VGV7 | UniProt Q8VGX3 | UniProt Q8VGX5

CCCCCCCC(C)=O
active: UniProt Q8VGC6
inactive: all other assays above

C=CCOC(=O)CCCCCC
inactive: all assays above

CCCCCC1=C(C)CCC1=O
active: UniProt Q8VGJ5 | UniProt Q8VGL7 | UniProt Q8VGX5
inactive: all other assays above
